These results are taken from ChEMBL document CHEMBL1141228, “Conformationally constrained CCK4 analogues incorporating IBTM and BTD beta-turn mimetics” (J Med Chem, 2005).

Experiment [1] deals with T1, Cholecystokinin receptor type A (Rattus norvegicus, UniProt P30551).
T1 sequence (P30551 whole entry): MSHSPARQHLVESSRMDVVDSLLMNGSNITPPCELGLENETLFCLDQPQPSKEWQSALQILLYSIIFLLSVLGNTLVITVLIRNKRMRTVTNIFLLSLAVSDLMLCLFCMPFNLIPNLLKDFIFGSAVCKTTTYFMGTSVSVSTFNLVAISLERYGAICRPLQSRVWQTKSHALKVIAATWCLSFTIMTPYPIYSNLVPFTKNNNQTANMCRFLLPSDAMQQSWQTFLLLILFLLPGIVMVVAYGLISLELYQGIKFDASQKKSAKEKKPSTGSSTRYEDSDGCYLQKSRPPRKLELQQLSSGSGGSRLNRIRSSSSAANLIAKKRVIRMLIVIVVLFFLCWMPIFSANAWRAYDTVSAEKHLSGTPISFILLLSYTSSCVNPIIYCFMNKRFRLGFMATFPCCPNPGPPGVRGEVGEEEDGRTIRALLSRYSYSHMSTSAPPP
In words: Displacement of [3H]propionylCCK8 from rat pancreatic CCK1. The procedure, abridged:
(§1)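 Binding run on rat tissue homogenates: pancreas for CCK1, cerebral cortex for CCK2. Seven concentrations of test compound, each in duplicate. Values are means or mean ± SEM of at least three experiments.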

The target in a further experiment is T2, Cholecystokinin receptor (Rattus norvegicus, UniProt P30551+P30553).
T2 sequence (P30551 whole entry): T1 sequence (P30551 whole entry)
T2 sequence (P30553 whole entry): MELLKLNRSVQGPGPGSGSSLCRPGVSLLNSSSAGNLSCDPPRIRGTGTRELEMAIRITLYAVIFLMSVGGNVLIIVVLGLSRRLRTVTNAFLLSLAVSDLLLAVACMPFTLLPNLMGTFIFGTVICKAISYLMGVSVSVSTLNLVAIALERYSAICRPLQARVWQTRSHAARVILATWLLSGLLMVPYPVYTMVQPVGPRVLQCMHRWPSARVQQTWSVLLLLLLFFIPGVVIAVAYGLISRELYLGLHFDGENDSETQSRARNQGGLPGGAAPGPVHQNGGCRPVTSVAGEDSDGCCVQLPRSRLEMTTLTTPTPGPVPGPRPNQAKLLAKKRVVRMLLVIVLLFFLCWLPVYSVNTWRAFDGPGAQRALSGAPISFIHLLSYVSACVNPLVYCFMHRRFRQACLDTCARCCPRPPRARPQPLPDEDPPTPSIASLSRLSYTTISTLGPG
In words: Antagonizing activity of CCK8 induced amylase secretion from rat pancreatic acini. In outline: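 Rat pancreas digested with collagenase (70 U/mL) in three 10-min incubations at 37 °C under O2 to give dispersed acini. Acini incubated 30 min at 37 °C under pure O2 with agitation, 0.1 nM CCK8 as stimulus, test compound at increasing concentrations. Amylase measured by kit; release expressed as percent of acinar amylase; percent inhibition computed against vehicle control; IC50 derived.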

Experiment [2] concerns the target T3, Gastrin/cholecystokinin type B receptor (Rattus norvegicus, UniProt P30553).
T3 sequence (P30553 whole entry): T2 sequence (P30553 whole entry)
In words: Displacement of [3H]propionylCCK8 from rat cerebral cortex CCK2. It is filed as tissue-based. The procedure, abridged:
as §1

Regarding `CC(C)(C)OC(=O)N[C@H](Cc1c[nH]c2ccccc12)C(=O)N[C@@H]1C[C@H]2c3[nH]c4ccccc4c3C[C@H](C(=O)N[C@@H](Cc3ccccc3)C(N)=O)N2C1=O`, the IC50 was 25.9 nM in experiment [1], 829 nM on Cholecystokinin receptor and > 10000 nM in experiment [2].
For `CC(C)(C)OC(=O)N[C@H](Cc1c[nH]c2ccccc12)C(=O)N[C@H]1CC[C@@H]2SC[C@@H](C(=O)N[C@@H](Cc3ccccc3)C(N)=O)N2C1=O`, the IC50 in experiment [1] is > 1000 nM; in experiment [2], > 10000 nM.
Consider `CC(C)(C)OC(=O)N[C@H](Cc1c[nH]c2ccccc12)C(=O)N[C@H]1C[C@@H]2c3[nH]c4ccccc4c3C[C@@H](C(=O)N[C@@H](Cc3ccccc3)C(N)=O)N2C1=O`, for which the IC50 in experiment [1] is 817 nM; in experiment [2] it was > 10000 nM.
Take `O=C(N[C@H]1C[C@@H]2c3[nH]c4ccccc4c3C[C@@H](C(=O)N[C@@H](Cc3ccccc3)C(=O)O)N2C1=O)OCc1ccccc1`: in experiment [2], the IC50 was > 10000 nM.
For the compound `CC(C)(C)OC(=O)N[C@@H](Cc1c[nH]c2ccccc12)C(=O)N[C@H]1C[C@@H]2c3[nH]c4ccccc4c3C[C@@H](C(=O)N[C@H](Cc3ccccc3)C(N)=O)N2C1=O`, the values for the IC50 in experiment [1] and in experiment [2] were > 1000 nM and 524 nM, respectively.
Turning to `CC(C)(C)OC(=O)N[C@@H](Cc1c[nH]c2ccccc12)C(=O)N[C@H]1CC[C@@H]2SC[C@@H](C(=O)N[C@@H](Cc3ccccc3)C(N)=O)N2C1=O`, the IC50 was > 1000 nM in experiment [1] and > 10000 nM in experiment [2].
With `CC(C)(C)OC(=O)N[C@@H](Cc1c[nH]c2ccccc12)C(=O)N[C@H]1CC[C@@H]2SC[C@@H](C(=O)N[C@H](Cc3ccccc3)C(N)=O)N2C1=O`, the IC50 is > 1000 nM in experiment [1] and > 10000 nM in experiment [2].
The matching figures for `CC(C)(C)OC(=O)N[C@@H](Cc1c[nH]c2ccccc12)C(=O)N[C@@H]1C[C@H]2c3[nH]c4ccccc4c3C[C@H](C(=O)N[C@H](Cc3ccccc3)C(N)=O)N2C1=O`: > 1000 nM and > 10000 nM.
Consider `COC(=O)[C@@H](Cc1ccccc1)NC(=O)[C@@H]1Cc2c([nH]c3ccccc23)[C@H]2C[C@H](NC(=O)[C@@H](Cc3c[nH]c4ccccc34)NC(=O)OC(C)(C)C)C(=O)N21`, for which the IC50 in experiment [1] and in experiment [2] was > 10000 nM throughout.
As to `CC(C)(C)OC(=O)N[C@H](Cc1c[nH]c2ccccc12)C(=O)N[C@H]1C[C@@H]2c3[nH]c4ccccc4c3C[C@@H](C(=O)N[C@H](Cc3ccccc3)C(N)=O)N2C1=O`, the IC50 in experiment [1] is > 1000 nM; in experiment [2] it was 938 nM.
Turning to `CC(C)(C)OC(=O)N[C@@H](Cc1c[nH]c2ccccc12)C(=O)N[C@@H]1C[C@H]2c3[nH]c4ccccc4c3C[C@H](C(=O)N[C@@H](Cc3ccccc3)C(N)=O)N2C1=O`, the IC50 in experiment [1] is 54.9 nM; against Cholecystokinin receptor it was 130 nM; in experiment [2] it was > 10000 nM.
On to `CC(C)(C)OC(=O)N[C@H](Cc1c[nH]c2ccccc12)C(=O)N[C@@H]1C[C@H]2c3[nH]c4ccccc4c3C[C@H](C(=O)N[C@H](Cc3ccccc3)C(N)=O)N2C1=O`, for which the values for the IC50 in experiment [1] and in experiment [2] were 582 nM and > 10000 nM, respectively.
The matching figures for `CC(C)(C)OC(=O)N[C@H](Cc1c[nH]c2ccccc12)C(=O)N[C@H]1CC[C@@H]2SC[C@@H](C(=O)N[C@H](Cc3ccccc3)C(N)=O)N2C1=O`: > 1000 nM and > 10000 nM.
The matching figures for `COC(=O)[C@H](Cc1ccccc1)NC(=O)[C@@H]1Cc2c([nH]c3ccccc23)[C@H]2C[C@H](NC(=O)[C@H](Cc3c[nH]c4ccccc34)NC(=O)OC(C)(C)C)C(=O)N21`: > 10000 nM and > 10000 nM.
The matching figures for `CC(C)(C)OC(=O)N[C@@H](Cc1c[nH]c2ccccc12)C(=O)N[C@H]1C[C@@H]2c3[nH]c4ccccc4c3C[C@@H](C(=O)N[C@@H](Cc3ccccc3)C(N)=O)N2C1=O`: 625 nM and > 10000 nM.
`CSCC[C@H](NC(=O)[C@H](Cc1c[nH]c2ccccc12)NC(=O)OC(C)(C)C)C(=O)N[C@@H](CC(=O)O)C(=O)N[C@@H](Cc1ccccc1)C(N)=O` came in with an IC50 in experiment [1] of 1800 nM.
